Compound activity from PubChem.
GPR7 antagonist – GPR7 receptor antagonists, primary screen, cell-based, fluorescence, single concentration; Neuropeptides B/W receptor type 1 (Homo sapiens), P48145; GPR7-expressing cells, fluorescence antagonist assay; inhibition, % at 4.4 µM; 290,000 tested, 1.1% active; in the data active means inhibition above about 16%, passing the limit was not always enough;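 further: cells stimulated with the agonist NPW; 0% = agonist with vehicle and 100% = vehicle without agonist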
TAAR1 ag – human TAAR1 agonists, primary screen, Fluo-8 calcium fluorescence, CHO RD-HGA16 cells. Trace amine-associated receptor 1 (Homo sapiens), Q96RJ0. vehicle wells 0%, saturating PEA agonist 100%. activation, % at 3 µM. 360,000 tested, 0.99% active;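 active means activation above the mean activation of all test compounds in the run plus 3 SD, cut at about 38% in these data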
Target sequence (Q96RJ0 whole entry, looked up): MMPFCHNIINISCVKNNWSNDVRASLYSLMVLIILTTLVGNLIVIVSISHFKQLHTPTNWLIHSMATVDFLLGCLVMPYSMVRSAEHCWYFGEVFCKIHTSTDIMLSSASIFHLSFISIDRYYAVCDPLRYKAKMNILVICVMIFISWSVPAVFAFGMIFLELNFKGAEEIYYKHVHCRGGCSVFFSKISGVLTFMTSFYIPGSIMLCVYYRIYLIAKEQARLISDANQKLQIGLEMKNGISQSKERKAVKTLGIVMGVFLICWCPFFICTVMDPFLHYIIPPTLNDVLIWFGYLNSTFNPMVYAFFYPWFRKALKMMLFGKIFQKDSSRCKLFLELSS
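Assay system: CHO-derived RD-HGA16 cells with stable Gα16 and human TAAR1; timing: 17-24 h seeding, 75 min 37 °C dye, 30 min RT; read-out: % activation from peak over basal fluorescence ratio, DMSO-to-PEA scaled; measured by: kinetic Fluo-8 calcium fluorescence; benchmarks: low control DMSO, high control PEA (EC100); doses: 3 µM single concentration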
zfTRPN1 agonist – zebrafish TRPN1 channel agonists, primary screen, cell-based, HEK293, calcium fluorescence; activation, % at 3 µM; 220,000 tested, 0.18% active; AID 1424, 2008; HEK293 zebrafish TRPN1-YFP, Fluo-8 calcium fluorescence; 100% = response to 87 µM carbachol; transient receptor potential cation channel N1 (TRPN1/NompC), Danio rerio;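 active means activation above its plate's cutoff, the mean activation of test wells on that plate plus 3 SD, cut at about 19% in these data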;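 further: 0% = DMSO alone and 100% = 87 µM carbachol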
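Material – zebrafish TRPN1-YFP in HEK293 cells · Doses – 3 µM single point · Schedule – dye 1 h 37 °C plus 30 min RT · Signal – Fluo-8 calcium fluorescence, excitation 470-495 nm, emission 515-575 nm · Read-out – % activation versus carbachol response · Control set – carbachol high, DMSO low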
TRPML3 ag – human TRPML3 channel agonists, primary screen, cell-based, HEK293 TRPML3-YFP, Fluo-8 calcium fluorescence, 3 µM | 100% = the carbachol control signal | activation, % at 3 µM | 220,000 tested, 0.29% active;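 active means activation above its plate's cutoff, the mean activation of the plate's test wells plus 3 SD, cut at about 12% in these data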;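 further: 0% = DMSO only wells and 100% = carbachol wells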
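Test system: HEK293 cells stably carrying human TRPML3-YFP; Doses: single dose, 3 µM final nominal compound, 0.3% DMSO final; Schedule: dye loading 1 h 37 °C then 30 min ambient, 125 s read; Technique: Fluo-8 calcium fluorescence; Benchmarks: high control carbachol 87 µM, low control DMSO.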
TAAR1 antag – human TAAR1 antagonists, primary screen, Fluo-8 calcium fluorescence, CHO RD-HGA16 cells. Trace amine-associated receptor 1 (Homo sapiens), Q96RJ0. antagonist. inhibition, % at 3 µM. 360,000 tested, 1.5% active. AID 624466, 2012;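 active means inhibition above a per-plate cutoff, the mean inhibition of test compounds on that plate plus 3 SD, cut at about 49% in these data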;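 further: 0% = DMSO plus EC80 beta-PEA response and 100% = DMSO alone without agonist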
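Test system: hTAAR1-expressing CHO RD-HGA16 cells, Gα16-coupled; Probe or stimulus: EC80 β-phenethylamine stimulus; Compound dosing: single nominal final test compound concentration of 3 µM; Timing: 140 s kinetic read after compound, 140 s after agonist; Signal: Fluo-8 calcium-sensitive fluorescence; Measure: % inhibition of agonist calcium response; Controls: DMSO and EC80 PEA controls.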
LANA-H2A inh – blockers of LANA interaction with H2A/H2B – biochemical, FP readout, HTS, primary screen | cell-free LANA-H2A/H2B peptide, fluorescence polarization | AID 2629, 2010 | 320,000 tested, 0.6% active | inhibition, % (no concentration beside the values) | Protein LANA1 (Human herpesvirus 8 type P (isolate GK18)), Q9QR71; in the data active means inhibition mostly above about 10%, no sharp cut-off; inactive means mostly below about 6.7%
TAAR1 nonsel count – nonselective antagonists in TAAR1 counter-screen cells, counter-screen for hTAAR1 antagonist project, cell-based, fluorescence, calcium; inhibition, % at 3 µM; shares compounds with TAAR1 antag; AID 651780, 2012; counterscreen cell line, antagonist mode; 2,400 tested, 77% active; in the data active means inhibition above about 22%;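 further: CHO-Ga16 host cells stimulated with ATP at an EC80 level; 0% = agonist EC80 plus vehicle and 100% = vehicle without agonist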
TAAR1 ant conf – human TAAR1 antagonists, retest of hits, confirmation, cell-based, fluorescence; shares compounds with TAAR1 antag; TAAR1-expressing cells, fluorescence antagonist read-out; inhibition, % at 3 µM; 2,400 tested, 40% active; AID 651785, 2012; in the data active means inhibition above about 49%;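 further: CHO-Ga16 host cells challenged with agonist PEA near its EC80; 0% = agonist at EC80 plus vehicle and 100% = vehicle with no agonist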
Ga16 nonsel ag – calcium activation in Ga16-expressing cells, counter-screen for TAAR1 antagonist project, cell-based, fluorescence | 2,400 tested, 18% active | shares compounds with TAAR1 antag | agonist counterscreen | AID 651953, 2012 | activation, % at 3 µM; in the data active means activation above about 12%;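 further: 0% = vehicle wells and 100% = saturating stimulus response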
TAAR1 ag count – TAAR1 activation by candidate antagonists – cell-based, fluorescence, counter-screen for TAAR1 antagonist project; shares compounds with TAAR1 antag; hTAAR1 cell line, agonist mode; activation, % at 3 µM; 2,400 tested, 2% active; AID 651955, 2012; in the data active means activation above about 37%;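 further: CHO cells stably expressing TAAR1 with calcium dye readout; 0% = DMSO vehicle and 100% = full agonist response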
* hit, by the source's call; . = no result shown. The list is not random: actives were taken first. Their share in the collection is about 3.4%.

SMILES	GPR7 antagonist	TAAR1 ag	zfTRPN1 agonist	TRPML3 ag	TAAR1 antag	LANA-H2A inh	TAAR1 nonsel count	TAAR1 ant conf	Ga16 nonsel ag	TAAR1 ag count
CCN(CC(=O)Nc1ccc(NC(C)=O)cc1)C(=O)c1ccccc1Sc1ccccc1C#N	.	10.6	.	.	50.7*	-1.3	27.1*	37.3	4.6	2.4
Cc1ccc(C(=O)OCC(=O)Nc2ccccc2)cc1NC(=O)c1ccco1	-4.0	6.4	-0.4	-0.5	5.4	-1.3	.	.	.	.
Cc1ccccc1-c1cnc(C(O)c2ccc(C(C)(C)C)cc2)[nH]1 (centres undefined)	.	1.8	.	.	2.6	.	.	.	.	.
CCCCN1CC(N2CCCC2)CS1(=O)=O (centres undefined)	.	0.1	.	.	4.9	.	.	.	.	.
CCOC(=O)c1ccc2ncc(C(=O)OCC)c(Nc3ccc(N4CCOCC4)cc3)c2c1	-8.5	9.9	1.0	1.4	57.3*	-4.1	36.2*	56.7*	5.9	3.4
O=C(C(Sc1ccccc1)c1ccccc1)N1CCN(c2ccccc2F)CC1 (centres undefined)	13.5	5.8	0.3	-0.5	50.3*	0.3	17.2	35.9	6.9	7.9
CC1(C)OC(=O)C2=C(C[C@@H](C3CCCCC3)O[C@H]2c2ccc(Cl)cc2)O1	.	5.4	.	.	50.4*	.	4.2	12.9	6.8	14.4
COc1ccccc1N(CC(=O)NCCSc1ccccc1)S(=O)(=O)c1ccccc1	-5.5	6.6	.	.	75.8*	2.8	29.8*	43.6	5.6	8.6
CC(=O)NS(=O)(=O)c1ccc(NC(=O)C(C)NS(=O)(=O)/C=C/c2ccccc2)cc1 (centres undefined)	.	2.4	.	.	2.5	1.0	.	.	.	.
CCCCn1c(N)c(N(CCC(C)C)C(=O)CCCc2nc3ccccc3s2)c(=O)[nH]c1=O	11.3	0.3	.	.	-28.8	4.3	.	.	.	.
Cc1n[nH]c(C)c1CCc1nc2c3ccccc3nc(SCC(=O)Nc3ccccc3F)n2n1	-9.4	8.7	-1.9	0.9	61.3*	16.2	22.6*	37.3	8.5	10.1
COC(=O)c1cc2c(c3c4cc(OC)ccc4n(S(C)(=O)=O)c13)C(=O)N(C)C2	.	1.1	.	.	8.4	.	.	.	.	.
COc1cc(C(=O)OCc2csc(CC(=O)Nc3cc(C)ccc3C)n2)ccc1OC(F)F	.	8.6	.	.	65.5*	.	41.8*	52.6*	8.4	4.6
CN(C)S(=O)(=O)n1cc(/C=C(\NC(=O)c2ccccc2Cl)C(=O)NCCCN2CCOCC2)c2ccccc21	-7.7	6.9	.	.	25.4	2.4	.	.	.	.
O=C(COc1ccccc1Cl)Nc1nc(-c2ccncc2)cs1	.	17.0	.	.	64.5*	1.4	43.3*	58.0*	13.3*	11.9
C=CCOC(=O)C(C#N)c1nc2ccccc2nc1N1CCN(Cc2ccccc2)CC1 (centres undefined)	-1.2	21.5	1.2	0.5	12.5	1.2	.	.	.	.
c1ccc(SCc2cn(C[C@H]3CC[C@@H]([C@@H]4CC[C@H](Cn5cc(CSc6ccccc6)nn5)O4)O3)nn2)cc1	12.5	31.9	.	.	70.8*	-0.9	36.5*	56.0*	14.2*	11.6
